Activity calls are given as the source filed them. The rule behind the calls is not given here.
Experiments:
[1] = Cytotoxicity against mouse Sarcoma 180 cells after 24 to 72 hrs by MTT assay; assay type: functional, cell-based
How it was run: (§1)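 MTT assay. IC50 taken as the drug concentration giving 50% inhibition of cell growth. Values are mean ± S.D. of four independent experiments, each run in triplicate.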

[2] = Cytotoxicity against human HeLaS3 cells after 24 to 72 hrs by MTT assay; assay type: functional, cell-based; conditions: HeLa S3; how it was run: as §1
[3] = test system: HEK-293T; test: Cytotoxicity against human 293T cells after 24 to 72 hrs by MTT assay; assay type: cell-based; how it was run: as §1
[4] = Cell cycle arrest in human HeLaS3 cells assessed as accumulation at S phase after 24 hrs using propidium iodide staining by flow cytometry (reference value: 6.36%); assay type: functional, cell-based; conditions: HeLa S3
[5] = Cell cycle arrest in human HeLaS3 cells assessed as accumulation at S phase after 48 hrs using propidium iodide staining by flow cytometry (reference value: 6.36%); assay type: functional, cell-based; conditions: HeLa S3
[6] = test system: HeLa S3; test: Induction of apoptosis in human HeLaS3 cells assessed as DNA fragmentation after 48 hrs agarose-gel electrophoresis; assay type: functional, cell-based
How it was run: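 HeLa S-3 cells treated with compound for 48 h. Genomic DNA extracted and run on a 2% agarose gel beside a 100 bp ladder marker to detect DNA fragmentation.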

[7] = Cell cycle arrest in human HeLaS3 cells assessed as accumulation at G1 phase after 24 hrs using propidium iodide staining by flow cytometry (reference value: 75.29%); assay type: functional, cell-based; conditions: HeLa S3
How it was run: (§2)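 HeLa S-3 cells incubated without (control) or with compound for 9, 24 or 48 h, then fixed and stained with propidium iodide. DNA content read by flow cytometry. Populations given as percent in sub-G1, G1, S and G2/M phases.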

[8] = Cell cycle arrest in human HeLaS3 cells assessed as accumulation at G2/M phase after 24 hrs using propidium iodide staining by flow cytometry (reference value: 16.21%); assay type: functional, cell-based; conditions: HeLa S3; how it was run: as §2
[9] = test system: HeLa S3; test: Induction of apoptosis in human HeLaS3 cells assessed as formation of chromatin condensation and fragmented nuclei after 48 hrs by Hoechst 33342 staining; assay type: functional, cell-based
How it was run: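 HeLa S-3 cells treated with compound for 48 h, then stained with Hoechst 33342. Nuclear chromatin examined by fluorescence microscopy for condensation and fragmented nuclei, with untreated cells as comparison.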

[10] = Cell cycle arrest in human HeLaS3 cells assessed as accumulation at G1 phase after 9 hrs using propidium iodide staining by flow cytometry (reference value: 75.29%); assay type: functional, cell-based; conditions: HeLa S3; how it was run: as §2
[11] = Cell cycle arrest in human HeLaS3 cells assessed as accumulation at G2/M phase after 9 hrs using propidium iodide staining by flow cytometry (reference value: 16.21%); assay type: functional, cell-based; conditions: HeLa S3; how it was run: as §2
[12] = Cell cycle arrest in human HeLaS3 cells assessed as accumulation at S phase after 9 hrs using propidium iodide staining by flow cytometry (reference value: 6.36%); assay type: functional, cell-based; conditions: HeLa S3
[13] = Cell cycle arrest in human HeLaS3 cells assessed as accumulation at G1 phase after 48 hrs using propidium iodide staining by flow cytometry (reference value: 75.29%); assay type: functional, cell-based; conditions: HeLa S3; how it was run: as §2
[14] = Cell cycle arrest in human HeLaS3 cells assessed as accumulation at sub-G1 phase after 24 hrs using propidium iodide staining by flow cytometry (reference value: 2.41%); assay type: functional, cell-based; conditions: HeLa S3; how it was run: as §2
[15] = Cell cycle arrest in human HeLaS3 cells assessed as accumulation at G2/M phase after 48 hrs using propidium iodide staining by flow cytometry (reference value: 16.21%); assay type: functional, cell-based; conditions: HeLa S3; how it was run: as §2
[16] = Cell cycle arrest in human HeLaS3 cells assessed as accumulation at sub-G1 phase after 9 hrs using propidium iodide staining by flow cytometry (reference value: 2.41%); assay type: functional, cell-based; conditions: HeLa S3; how it was run: as §2
[17] = Cell cycle arrest in human HeLaS3 cells assessed as accumulation at sub-G1 phase after 48 hrs using propidium iodide staining by flow cytometry (reference value: 2.41%); assay type: functional, cell-based; conditions: HeLa S3; how it was run: as §2

Row | Structure (SMILES) | IC50 [1] [µM] | IC50 [2] [µM] | IC50 [3] [µM] | also measured
1 | Clc1ccc2[nH]c3cnc(NCc4cccc(Oc5ccccc5)c4)cc3c2c1 | 1.36 | 1.8 | – | –
2 | CNc1cccc2c1[nH]c1cnc(N)cc12 | – | 12 | – | –
3 | O=C(Nc1cc(Cl)cc2c1[nH]c1cnc(NCc3ccccc3)cc12)c1ccncc1 | 7.9 | 13 | 8 | –
4 | O=C(Nc1cc(Cl)cc2c1[nH]c1cnc(NCc3ccccc3)cc12)c1ccccn1 | 1.9 | 3.7 | 4 | –
5 | CC(C)Nc1cc(Cl)cc2c1[nH]c1cnc(NCc3ccccc3)cc12 | – | 1.1 | 0.7 | –
6 | Nc1cc(Cl)cc2c1[nH]c1cnc(NCc3ccccc3)cc12 | 3.24 | 6.09 | 9.8 | –
7 | CS(=O)(=O)Nc1cc(Cl)cc2c1[nH]c1cnc(NCc3ccccc3)cc12 | – | 8 | – | –
8 | Nc1cc2c(cn1)[nH]c1c(NC(=O)c3ccccc3)cc(Cl)cc12 | 12.4 | 26.1 | – | –
9 | CCCCC(=O)Nc1cccc2c1[nH]c1cnc(N)cc12 | 38 | 56 | – | –
10 | CNc1ccc2[nH]c3cnc(NCc4ccccc4)cc3c2c1 | – | 10 | – | –
11 | CCCCC(=O)Nc1cc(Cl)cc2c1[nH]c1cnc(NCc3ccccc3)cc12 | 0.53 | 0.99 | 0.5 | –
12 | O=[N+]([O-])c1ccc2[nH]c3cnc(NCc4ccccc4)cc3c2c1 | – | 28 | – | –
13 | Clc1cc(NCc2ccccc2)c2[nH]c3cnc(NCc4ccccc4)cc3c2c1 | 2.6 | 4.2 | 3.8 | –
14 | Clc1cc(NCc2cccnc2)c2[nH]c3cnc(NCc4ccccc4)cc3c2c1 | 0.76 | 1.2 | 1 | –
15 | CC(C)C(=O)Nc1cc(Cl)cc2c1[nH]c1cnc(NCc3ccccc3)cc12 | 8 | 9 | 8 | –
16 | c1ccc(CNc2ccc3[nH]c4cnc(NCc5ccccc5)cc4c3c2)cc1 | – | 21 | – | –
17 | Clc1cc(NCc2cccs2)c2[nH]c3cnc(NCc4ccccc4)cc3c2c1 | 1.69 | 4.2 | 4 | –
18 | O=C(Nc1cc(Cl)cc2c1[nH]c1cnc(NCc3ccccc3)cc12)C(F)(F)C(F)(F)F | 6.1 | 9.2 | – | –
19 | O=C(Nc1cc(Cl)cc2c1[nH]c1cnc(NCc3ccccc3)cc12)c1ccccc1 | 2.8 | 4.6 | 4.8 | Activity [4]: 12.7%; Activity [5]: 11.1%; Activity [6]: Active; Activity [7]: 32.4%; Activity [8]: 40.1%; Activity [9]: Active; Activity [10]: 33.9%; Activity [11]: 49.1%; Activity [12]: 10.4%; Activity [13]: 11.7%; Activity [14]: 14.8%; Activity [15]: 55.3%; Activity [16]: 6.59%; Activity [17]: 22%
20 | CCCCCC(=O)Nc1cc(Cl)cc2c1[nH]c1cnc(NCc3ccccc3)cc12 | 0.92 | 2.13 | 1.4 | –
21 | CCNc1cc(Cl)cc2c1[nH]c1cnc(NCc3ccccc3)cc12 | 0.24 | 0.27 | 0.36 | –
22 | CNc1cccc2c1[nH]c1cnc(NCc3ccccc3)cc12 | 0.024 | 0.046 | – | –
23 | O=C(Nc1cc(Cl)cc2c1[nH]c1cnc(NCc3ccccc3)cc12)C(F)(F)C(F)(F)C(F)(F)F | 5.2 | 7 | – | –
24 | c1ccc(CNc2cc3c(cn2)[nH]c2ccccc23)cc1 | 0.44 | 0.11 | – | Activity [4]: 9.18%; Activity [5]: 16.2%; Activity [6]: Active; Activity [7]: 6.93%; Activity [8]: 67.7%; Activity [9]: Active; Activity [10]: 22.6%; Activity [11]: 57%; Activity [12]: 14.3%; Activity [13]: 12.2%; Activity [14]: 16.2%; Activity [15]: 52.8%; Activity [16]: 6.08%; Activity [17]: 18.8%
25 | Clc1cc(NCc2ccco2)c2[nH]c3cnc(NCc4ccccc4)cc3c2c1 | – | 3.8 | 3.1 | –
26 | O=C(Nc1cc(Cl)cc2c1[nH]c1cnc(NCc3ccccc3)cc12)C(F)(F)F | 5.1 | 6.3 | – | –

Row | Structure (SMILES) | IC50 [1] [µM] | IC50 [2] [µM] | IC50 [3] [µM] | also measured
27 | CS(=O)(=O)Nc1ccc2[nH]c3cnc(NCc4ccccc4)cc3c2c1 | – | 19 | – | –
28 | Nc1cc2c(cn1)[nH]c1ccc(Cl)cc12 | 29 | 71 | – | –
29 | CCCCC(=O)Nc1cc(Cl)cc2c1[nH]c1cnc(N)cc12 | 18.1 | 27 | – | –
30 | CC(C)(C)C(=O)Nc1ccc2[nH]c3cnc(NCc4ccccc4)cc3c2c1 | – | 14 | – | –
31 | Nc1cc2c(cn1)[nH]c1ccccc12 | 41 | 66 | – | –
32 | Clc1ccc2[nH]c3cnc(NCc4ccccc4)cc3c2c1 | 1.8 | 2.8 | – | Activity [4]: 7.74%; Activity [5]: 11.3%; Activity [6]: Active; Activity [7]: 8.2%; Activity [8]: 69.5%; Activity [9]: Active; Activity [10]: 33%; Activity [11]: 46.9%; Activity [12]: 10.9%; Activity [13]: 18.2%; Activity [14]: 14.6%; Activity [15]: 49%; Activity [16]: 9.14%; Activity [17]: 21.4%
33 | CNc1cc(Cl)cc2c1[nH]c1cnc(NCc3ccccc3)cc12 | 0.25 | 0.2 | 0.35 | –
34 | c1ccc(CNc2cc3c(cn2)[nH]c2ccc(NCc4ccco4)cc23)cc1 | – | 15 | – | –
35 | O=C(Nc1ccc2[nH]c3cnc(NCc4ccccc4)cc3c2c1)c1ccccc1 | – | 10 | – | –
36 | Clc1cc(NCc2ccncc2)c2[nH]c3cnc(NCc4ccccc4)cc3c2c1 | 1 | 1.4 | 1.4 | –
37 | c1ccc(Oc2cccc(CNc3cc4c(cn3)[nH]c3ccccc34)c2)cc1 | 0.03 | 0.074 | – | –
38 | O=C(Nc1cccc2c1[nH]c1cnc(NCc3ccccc3)cc12)c1ccccc1 | – | 0.141 | – | Activity [4]: 10.2%; Activity [5]: 9.05%; Activity [6]: Active; Activity [7]: 12.8%; Activity [8]: 71.1%; Activity [9]: Active; Activity [10]: 21.1%; Activity [11]: 65.6%; Activity [12]: 9.4%; Activity [13]: 9.36%; Activity [14]: 5.87%; Activity [15]: 63.4%; Activity [16]: 3.89%; Activity [17]: 18.2%
39 | Clc1cc(Cl)c2[nH]c3cnccc3c2c1 | – | 0.2 | – | –
40 | CC(=O)Nc1cc(Cl)cc2c1[nH]c1cnc(NCc3ccccc3)cc12 | 16.2 | 21 | 15 | –
41 | CCS(=O)(=O)Nc1ccc2[nH]c3cnc(NCc4ccccc4)cc3c2c1 | – | 3.4 | – | –
42 | Nc1ccc2[nH]c3cnc(NCc4ccccc4)cc3c2c1 | – | 11 | – | –
43 | CCCC(=O)Nc1cc(Cl)cc2c1[nH]c1cnc(NCc3ccccc3)cc12 | 1.35 | 2.6 | 2.3 | –
44 | O=C(Nc1cc(Cl)cc2c1[nH]c1cnc(NCc3ccccc3)cc12)c1cccnc1 | 8.3 | 15 | 10 | –
45 | CCCCNc1cc(Cl)cc2c1[nH]c1cnc(NCc3ccccc3)cc12 | 1.6 | 2.6 | 2.1 | –
46 | CCCNc1cc(Cl)cc2c1[nH]c1cnc(NCc3ccccc3)cc12 | 1.36 | 2.9 | 2 | –
47 | Clc1cc(NCc2ccccn2)c2[nH]c3cnc(NCc4ccccc4)cc3c2c1 | 1 | 1.5 | 1.1 | –
48 | Nc1cc2c(cn1)[nH]c1c(NC(=O)c3ccccc3)cccc12 | 98 | 118 | – | –
49 | CCC(=O)Nc1cc(Cl)cc2c1[nH]c1cnc(NCc3ccccc3)cc12 | 5.4 | 9.9 | 5.8 | –
50 | CNc1cccc2c1[nH]c1cnc(NCc3cccc(Oc4ccccc4)c3)cc12 | – | 0.032 | – | –
51 | CCS(=O)(=O)Nc1cc(Cl)cc2c1[nH]c1cnc(NCc3ccccc3)cc12 | – | 4.84 | – | –

Reference: ChEMBL document CHEMBL2169842, “Structure-activity relationship in the antitumor activity of 6-, 8- or 6,8-substituted 3-benzylamino-β-carboline derivatives” (Bioorg Med Chem Lett, 2012)
